Only some compounds are listed: those with a hit (about 2.9% of all), similar ones and a draw of the others.
hiPSC survival – enhancers of single-cell hiPSC survival, primary screen, ATPlite luminescence; 100% = ROCK inhibitor wells, 0% = DMSO; hit rate 0.044% among 360,000; AID 602274, 2012; survival enhancement, % at 20 µM; in the data active means survival enhancement above about 18%;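 further: cells exposed to compounds for 16 hours before the ATP read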
PG9 Ab binder – binders of HIV-1 gp120 antibody PG9, primary screen, biochemical, TR-FRET. HIV-1 gp120 / PG9 antibody interaction. TR-FRET gp120-PG9 antibody binding. inhibition, % at 6.7 µM. hit rate 0.43% among 360,000; in the data active means inhibition above about 8.5%
Rev-erbA mod – modulators of Rev-erb alpha DNA binding, primary screen, biochemical, FITC-DNA, fluorescence polarization, uHTS; AID 1259318, 2017; activity, % at 10 µM; hit rate 0.79% among 370,000; Rev-erbα–FITC-DNA binding, 90 min; Nuclear receptor subfamily 1 group D member 1 (Homo sapiens), P20393;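 active means activity above about 14%, limit read from the data; passing the limit was not always enough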
Target sequence (P20393 whole entry, looked up): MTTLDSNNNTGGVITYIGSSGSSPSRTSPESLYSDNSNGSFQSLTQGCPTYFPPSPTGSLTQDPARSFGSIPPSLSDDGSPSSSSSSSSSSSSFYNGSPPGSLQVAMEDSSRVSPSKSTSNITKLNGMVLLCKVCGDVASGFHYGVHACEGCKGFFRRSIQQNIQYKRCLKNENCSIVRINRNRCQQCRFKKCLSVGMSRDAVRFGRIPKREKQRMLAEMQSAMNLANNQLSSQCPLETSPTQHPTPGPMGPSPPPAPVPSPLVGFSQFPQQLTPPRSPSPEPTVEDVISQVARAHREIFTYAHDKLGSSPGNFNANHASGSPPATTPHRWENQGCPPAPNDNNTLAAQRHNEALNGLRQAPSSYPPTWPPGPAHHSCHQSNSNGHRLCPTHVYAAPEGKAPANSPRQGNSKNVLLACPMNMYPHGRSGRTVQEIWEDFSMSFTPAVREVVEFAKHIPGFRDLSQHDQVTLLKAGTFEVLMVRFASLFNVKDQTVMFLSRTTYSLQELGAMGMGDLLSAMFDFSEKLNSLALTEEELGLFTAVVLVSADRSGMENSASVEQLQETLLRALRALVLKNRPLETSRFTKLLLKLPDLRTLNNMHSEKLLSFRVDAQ
T cruzi repl – inhibitors of intracellular T. cruzi growth, primary screen, luminescence, NIH3T3 host cells | T. cruzi beta-gal in NIH3T3, 90 h | inhibition, % (concentration not given with the values) | hit rate 1.4% among 300,000 | AID 1885, 2009;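 active means mean inhibition across valid replicates above about 55%, limit read from the data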;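 further: signal also drops with host cell toxicity which is not excluded here; higher percent means less beta-gal luminescence so fewer parasites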
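compound dosing = single 50 nL compound addition per well in DMSO | material = NIH/3T3 host cells with β-galactosidase reporter T. cruzi | input = 5,000 host fibroblasts per well | timing = ≥90 h infection period, 3 h prior cell attachment | read-out basis = percent inhibition of parasite-derived β-gal signal | detection = GalScreen β-gal luminescence, detergent lysis, 60 min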
MIN6 prolif-1 – inducers of MIN6 beta-cell proliferation, primary screen, ATP luminescence, uHTS. MIN6 cells proliferation, ATPlite luminescence, 48 h; cells starved in 0.2% serum; 100% = growth in 10% serum. proliferation, % at 10 µM. hit rate 0.29% among 330,000;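 active means compounds whose signal lies at least 3.5 SD above the mean of all wells on their plate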
H9c2 TAG inh – inhibitors of triacylglycerol accumulation, primary screen, cell-based, uHTS, fluorescence, H9c2. hit rate 0.66% among 230,000. inhibition, % at 12.5 µM. H9c2 cells, Nile Red lipid (TAG) fluorescence; cells loaded with 200 µM oleic acid;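 active means pattern-corrected inhibition of lipid staining of at least 50% with the nuclear-stain viability signal not falling by more than 50%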
MIN6 prolif-2 – inducers of beta-cell proliferation in MIN6, confirmation, MIN6 cells, mouse; proliferation increase, % at 50 µM; shares compounds with MIN6 prolif-1; ATPlite luminescence, 48 h; cells kept in 0.2% serum; scaled between 0.2% and 10% serum; 920 tested, under 10 active;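 active means proliferation increase above 40% at any of the four tested concentrations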
Of the large screens only hits and unclear results are named; the others gave an inactive call (follow-up assays come after a bar, where shown).

COc1ccc(-n2c(=O)[nH]cc(C(=O)Nc3ccc4c(c3)OCCO4)c2=O)cc1OC	none
CC(C)CC(C(=O)NC1CCCCC1)N(Cc1cccs1)C(=O)c1snc(C(N)=O)c1N (centres undefined)	MIN6 prolif-1 7.1 | MIN6 prolif-2 inactive
Cc1cc(C(=O)OCc2nc3ccccc3s2)c(C)o1	MIN6 prolif-1 8.7 | MIN6 prolif-2 inactive
COc1cc(C(=O)N/C(=C\c2cn(S(=O)(=O)N(C)C)c3ccccc23)C(=O)NCCCO)cc(OC)c1OC	MIN6 prolif-1 8.6 | MIN6 prolif-2 inactive
CCOC(=O)N1CCC(Nc2nc(OC)nc(OC)n2)CC1	none
CCc1ccc(NC(=O)C2=CC=CN3CCS(=O)(=O)N=C23)cc1	MIN6 prolif-1 11 (no result: T cruzi repl) | MIN6 prolif-2 inactive
COc1ccc(-c2noc(COc3ccc4c(c3)OCO4)n2)cc1OC	MIN6 prolif-1 11 (no result: H9c2 TAG inh) | MIN6 prolif-2 inactive
CC(C)(C)OC(=O)CNC(=O)c1nc[nH]c1C(=O)N1CCN(C(=O)OC(C)(C)C)CC1	none
COCCn1c(COc2ccc(Cl)cc2)nnc1SCC(N)=O	none (no result: PG9 Ab binder, H9c2 TAG inh)
CS(=O)(=O)N1CCCC(C(=O)NCCN2CCC(Cc3ccccc3)CC2)C1 (centres undefined)	MIN6 prolif-1 5.4 (no result: H9c2 TAG inh) | MIN6 prolif-2 inactive
COc1ccc(/C=C/C(=O)O)cc1	none (no result: T cruzi repl, H9c2 TAG inh)
c1ccc2c(c1)nc(NCC1CCCO1)c1nnnn12 (centres undefined)	none
COC(=O)C1C2CC3c4[nH]c5cc(OC)ccc5c4CCN3CC2CC(OC(=O)CC(C)=O)C1OC (centres undefined)	none (no result: T cruzi repl, MIN6 prolif-1)
COc1nc(N)nc(N)c1NS(=O)(=O)c1ccc(C)cc1	MIN6 prolif-1 9.8 | MIN6 prolif-2 inactive
O=C(NCc1ccccn1)C1CCCN(S(=O)(=O)c2ccc(Br)cc2)C1 (centres undefined)	MIN6 prolif-1 5.8 | MIN6 prolif-2 inactive
COC(=O)c1cnc(N2CCOCC2)nc1C(F)(F)F	MIN6 prolif-1 6.3 | MIN6 prolif-2 inactive
CCN1CCCC1CNC(=O)c1csc2c1CCCC2 (centres undefined)	MIN6 prolif-1 6.4 (no result: H9c2 TAG inh) | MIN6 prolif-2 inactive
COc1ccc(-c2cn[nH]c2-c2ccc(OC)cc2O)cc1	MIN6 prolif-1 9.3 (no result: H9c2 TAG inh) | MIN6 prolif-2 inactive
CCOc1ccc(-c2nnc3ccc(SCC(=O)N4CCCCC4)nn23)cc1	MIN6 prolif-1 12 | MIN6 prolif-2 inactive
CC(C)N1CCN(Cc2ccc(-c3ccccc3)cc2)CC1CCO (centres undefined)	none
COc1ccc(C2C3=C(Nc4ncnn42)c2ccccc2CC3)cc1OC (centres undefined)	none (no result: hiPSC survival, PG9 Ab binder, Rev-erbA mod, H9c2 TAG inh)
COc1cccc(C2NC(=O)NC(C)=C2C(=O)Nc2ccc(C)cc2)c1OC (centres undefined)	MIN6 prolif-1 5.4 (no result: H9c2 TAG inh) | MIN6 prolif-2 inactive
CC1CCCN(CCCNC(=O)c2nn(C)c3c2CS(=O)(=O)c2ccccc2-3)C1 (centres undefined)	MIN6 prolif-1 7.0 (no result: H9c2 TAG inh) | MIN6 prolif-2 inactive
COC(=O)[C@]1(C)N[C@H](c2ccc(-c3cccc(Cl)c3)cc2)[C@@H]2C(=O)N(C)C(=O)[C@@H]21	none (no result: T cruzi repl)
CCCC(=O)Nc1ccc(N2CCN(C(=O)CCC)CC2)cc1	none
Cc1cc2oc(=O)cc(CN3CCN(Cc4ccccc4)CC3)c2cc1Cl	T cruzi repl inconclusive
O=C(N/N=C/c1c(Cl)nc2ccccn2c1=O)c1cccnc1	none
CC1=NCC(C)c2c1[nH]c1ccccc21 (centres undefined)	MIN6 prolif-1 7.0 | MIN6 prolif-2 inactive
Cc1ccc(CSc2nnc(-c3cccc4ccccc34)o2)cc1	none (no result: T cruzi repl)
CCOC(=O)c1c(NS(C)(=O)=O)sc2c1CCC(C)C2 (centres undefined)	MIN6 prolif-1 7.3 (no result: H9c2 TAG inh) | MIN6 prolif-2 inactive
COC(=O)c1ccc(OC)c(CSc2nnc(-c3ccc(C)cc3)o2)c1	none (no result: T cruzi repl, MIN6 prolif-1)
Cc1nn(CC(=O)N/N=C/c2ccc3c(c2)OCO3)c(C)c1Br	none (no result: H9c2 TAG inh)
Cc1ccc(CNC(=O)C2CCCN(c3ncnc4c3nc3n4CCCCC3)C2)cc1 (centres undefined)	MIN6 prolif-1 14 (no result: H9c2 TAG inh) | MIN6 prolif-2 inactive
Cc1ccc(-c2onc3ccc(C(=O)/C=C/N(C)C)cc23)cc1	none (no result: H9c2 TAG inh)
CC(C)c1cc(=O)[nH]c(N2CCN(Cc3ccc4c(c3)OCO4)CC2)n1	MIN6 prolif-1 8.7 (no result: H9c2 TAG inh) | MIN6 prolif-2 inactive
COc1ccc(N2CCN(C(=O)COc3ccc(S(=O)(=O)N4CCOCC4)cc3C)CC2)cc1	MIN6 prolif-1 0.0 (no result: H9c2 TAG inh) | MIN6 prolif-2 inactive
CCCCCOC(=O)Cn1c(N2CCCCCC2)nc2c1c(=O)[nH]c(=O)n2C	MIN6 prolif-1 9.2 (no result: H9c2 TAG inh) | MIN6 prolif-2 inactive
CCOc1ccccc1/C=C/c1onc(C)c1S(=O)(=O)N1CCC(C(=O)N(CC)CC)CC1	MIN6 prolif-1 4.8 (no result: H9c2 TAG inh) | MIN6 prolif-2 inactive
Cc1ccc(C(C(=O)NC2CCCCC2)N(CC2CCCO2)C(=O)CNC(=O)c2ccco2)cc1 (centres undefined)	MIN6 prolif-1 5.5 | MIN6 prolif-2 inactive
CCOC(=O)C1(Cc2cccc(OC)c2)CCN(Cc2cccn2-c2nccs2)CC1	none
Cc1cc(NS(=O)(=O)c2ccc(NC(=O)CSc3nnc(-c4ccco4)n3C)cc2)nc(C)n1	MIN6 prolif-1 5.8 (no result: H9c2 TAG inh) | MIN6 prolif-2 inactive
CC1(C)CC(=S)Nc2ccccc2S1	MIN6 prolif-1 11 | MIN6 prolif-2 inactive
Cc1ccccc1NC(=O)Cn1nnc2sc3c(c2c1=O)CC(C)(C)OC3	none
C[C@H](O)[C@@H]1CN2CCc3c([nH]c4ccccc34)[C@@H]2C[C@@H]1N(C)C(=O)Nc1cc(Cl)cc(Cl)c1	none (no result: T cruzi repl, MIN6 prolif-1)
CCOCCCNc1nc(=S)[nH]c2cc(OC)c(OC)cc12	MIN6 prolif-1 7.2 | MIN6 prolif-2 inactive
Cc1cc(C)c2nc(NC(=O)c3ccco3)sc2c1	none (no result: H9c2 TAG inh)
CCC(C)[C@H]1CNC(=O)C(=O)N1CC1CCCCC1 (some centres undefined)	none (no result: T cruzi repl, MIN6 prolif-1, H9c2 TAG inh)
O=C(COc1ccc(Cl)cc1Br)NCC(c1ccco1)N1CCCC1 (centres undefined)	none (no result: T cruzi repl)
CC(C)n1c(SCC(N)=O)nc2c1c(=O)[nH]c(=O)n2C	none (no result: MIN6 prolif-1)
COc1cccc(/C=C/c2nc3c(cnn3-c3ccccc3)c(=O)[nH]2)c1	none
CC(C)n1c(SCc2ccc(Cl)cc2)nc2c1c(=O)[nH]c(=O)n2C	MIN6 prolif-1 5.6 | MIN6 prolif-2 inactive
CCOc1ccccc1CN(Cc1ccco1)S(=O)(=O)c1ccc(-n2cnnn2)c(OC)c1	none (no result: MIN6 prolif-1, H9c2 TAG inh)
CCOC(=O)c1sc(=S)n(-c2ccc(OC)cc2)c1C	none
COc1ccccc1N(CC(=O)NC(C)C)S(=O)(=O)c1cccs1	MIN6 prolif-1 8.3 (no result: H9c2 TAG inh) | MIN6 prolif-2 inactive
COc1cc(CNC(=O)c2ccc3c(c2)S(=O)(=O)c2ccccc2C3=O)cc(OC)c1	MIN6 prolif-1 15 (no result: H9c2 TAG inh) | MIN6 prolif-2 inactive
COC(=O)c1ccc(C)c(NC(=O)CSc2nnc3ccccn23)c1	none (no result: T cruzi repl)

Screens deposited in PubChem by several laboratories.
